Most compounds without a hit are left out; they make up all but 1.9% or so of the library.
Runt-CBFb FRET: inhibitors of human RUNX1 Runt domain binding to CBFb; Q01196+Q13951; Cerulean-Runt/Venus-CBFb FRET ratio 530/480, 1 h; inhibition, % at 20 µM; 220,000 tested, 0.46% active; AID 1496;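 active = inhibition over about 50% at 20 µM in the single-dose screen, limit read from the data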
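Assay system: Cerulean-Runt domain / Medium: Tris 50 mM pH 7.5, KCl, K2SO4, 0.01% BSA / Timing: protein complex preformed 1 h, compound exposure 1 h, room temperature, dark / Measured by: FRET, excitation 422 nm, emission at 530 and 480 nm / Evaluation: loss of energy transfer signal / Control set: 5 µM unlabeled CBFb as full-inhibition high control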
RanGTP-Impb inh: inhibitors of RanGTP-importin-beta interaction, primary screen, biochemical, FRET, CFP-Ran, YFP-importin-beta, homogeneous; cell-free CFP-Ran/YFP-importin-beta FRET ratio; inhibition, % (concentration not given with the values); 300,000 tested, 1.1% active; AID 2216;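 active = more than half of the replicate wells show a fall in the fluorescence ratio signal beyond about 16%, limit read from the data, passing the limit was not always enough; inconclusive = exactly half of the replicate wells pass the set limit; inactive = fewer than half of replicates pass the limit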
Hck-Nef inh: human Hck-Nef kinase inhibition; inhibition, % at 20 µM; P08631; 220,000 tested, 0.68% active; Recombinant Hck-YEEI plus Nef, Z-Lyte FRET kinase assay;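 active = Hck-Nef kinase inhibition above about 50%, limit read from the data; inactive = inhibition below that limit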
Target sequence (P08631 whole entry, looked up): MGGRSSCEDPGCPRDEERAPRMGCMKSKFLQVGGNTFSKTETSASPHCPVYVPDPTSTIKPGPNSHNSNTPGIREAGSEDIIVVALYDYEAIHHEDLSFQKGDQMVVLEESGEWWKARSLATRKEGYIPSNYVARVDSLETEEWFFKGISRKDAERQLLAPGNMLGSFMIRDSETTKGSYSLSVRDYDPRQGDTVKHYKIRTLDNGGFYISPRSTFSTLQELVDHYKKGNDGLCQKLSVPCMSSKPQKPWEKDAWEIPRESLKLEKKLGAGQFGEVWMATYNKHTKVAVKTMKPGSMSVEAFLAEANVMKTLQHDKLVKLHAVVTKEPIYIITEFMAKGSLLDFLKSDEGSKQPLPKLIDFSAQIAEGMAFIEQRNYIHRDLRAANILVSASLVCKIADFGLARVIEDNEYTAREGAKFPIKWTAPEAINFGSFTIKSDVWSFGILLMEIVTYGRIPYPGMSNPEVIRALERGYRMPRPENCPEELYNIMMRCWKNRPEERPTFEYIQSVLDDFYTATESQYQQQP
Runt-SMMHC FRET: blocks binding of human RUNX1 Runt domain to CBFb-SMMHC; Q01196+Q13951; Cerulean-Runt/Venus-CBFb-SMMHC FRET ratio 530/480, 1 h; inhibition, % at 20 µM; 220,000 tested, 0.74% active; AID 1434;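 active = mean inhibition across duplicate retests at 20 µM reaching about 50%, limit read from the data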;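 also: inhibitors lower the FRET ratio by blocking Runt binding to CBFb-SMMHC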
YIC counter: counter-screen YIC FRET for RanGTP-importin-beta inhibitors | 1,000 tested, 40% active | IC50, µM | Purified YIC probe, intramolecular FRET ratio YFP/CFP | shares compounds with RanGTP-Impb inh;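 active = fitted half-maximal inhibitory concentration no more than tenfold above the top dose tested; inconclusive = flat fit with 30 to 70% activity, or poor fit; inactive = half-maximal concentration beyond tenfold above the top dose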
Large screens that a line does not name were inactive (follow-up assays come after a bar, where shown).

N=C(N)SCc1nc2ccccc2c(=O)n1-c1ccccc1Cl	RanGTP-Impb inh 26 | YIC counter inactive
O=C(O)C[C@H]1c2cc(C(F)(F)F)ccc2S(=O)(=O)N1C1CCCCC1	none (no result: Runt-CBFb FRET, Hck-Nef inh, Runt-SMMHC FRET)
COc1ccccc1-c1cc(C(=O)NCCCN2CCOCC2)no1	none (no result: Runt-CBFb FRET, Hck-Nef inh, Runt-SMMHC FRET)
COc1ccc(/C=N/NC(=O)c2sc3nc(C)cc(C)c3c2N)cc1	RanGTP-Impb inh 22.8 | YIC counter 6.59
Cc1cccn2c(=O)c(/C=C(\C#N)C(N)=O)c(Oc3ccccc3)nc12	RanGTP-Impb inh 25, Runt-SMMHC FRET 119 | YIC counter 1.6
C[N+]1(CC(=O)NNc2c3ccccc3nc3ccccc23)CCOCC1	none
CCCNS(=O)(=O)c1ccc(OCC(=O)NCC2CCCO2)cc1 (stereo unspecified)	none (no result: Runt-CBFb FRET, Hck-Nef inh, Runt-SMMHC FRET)
Cc1ccc(S(=O)(=O)NC(C(=O)Oc2ccc3ccc(=O)oc3c2)c2ccccc2)cc1 (stereo unspecified)	Runt-CBFb FRET 84.7, RanGTP-Impb inh 20.4, Hck-Nef inh 57.8, Runt-SMMHC FRET 160.0 | YIC counter 28.1
CN(C)c1oc(-c2cccs2)nc1C#N	RanGTP-Impb inh 24 | YIC counter inactive
Cc1ccc(S(=O)(=O)c2c(N)n(Cc3ccco3)c3nc4ccccc4nc23)cc1	RanGTP-Impb inh inconclusive (no result: Runt-SMMHC FRET)
CNS(=O)(=O)c1cccc(C(=O)NCC(c2cccs2)N2CCOCC2)c1 (stereo unspecified)	none (no result: Runt-CBFb FRET, Hck-Nef inh, Runt-SMMHC FRET)
CCN1C(=O)/C(=C2\Sc3ccccc3N2CC)OC1=S	RanGTP-Impb inh 21 | YIC counter 36
N#Cc1c2c(c(-n3cnc4ccccc43)n3c1nc1ccccc13)CCC2	none (no result: Runt-CBFb FRET)
N#CCCN(C(=O)Nc1ccc(Cl)cc1)c1ccccc1	RanGTP-Impb inh 96 | YIC counter inactive
CCC(=O)N(C)/C=C1\Sc2ccccc2C1=O	RanGTP-Impb inh 20, Runt-SMMHC FRET 154 (no result: Runt-CBFb FRET) | YIC counter inactive
C#CCOc1ccc(C2C3=C(CC(C)(C)CC3=O)N(CC(=O)O)C3=C2C(=O)CC(C)(C)C3)cc1OC	RanGTP-Impb inh 22 (no result: Runt-CBFb FRET, Hck-Nef inh, Runt-SMMHC FRET) | YIC counter 39
O=C(C[n+]1ccc(Cc2ccccc2)cc1)Nc1ccccc1	none
O=C(NNc1c2ccccc2nc2ccccc12)c1ccc(Cl)cc1	RanGTP-Impb inh 20.2 (no result: Runt-CBFb FRET, Hck-Nef inh, Runt-SMMHC FRET) | YIC counter inactive
CC(CN1CCOCC1)OC(=O)c1cccc(Cl)c1 (stereo unspecified)	none (no result: Runt-CBFb FRET, Hck-Nef inh, Runt-SMMHC FRET)
COc1ccc(NC(=O)Oc2cc(C)ccc2C(C)C)cc1	none
C=CCN1C(=O)/C(=C2/Sc3ccccc3N2CC)SC1=S	RanGTP-Impb inh 17 (no result: Runt-CBFb FRET, Hck-Nef inh, Runt-SMMHC FRET) | YIC counter inactive
Nc1nnnn1/N=C/c1ccc(O)cc1	none
COCCCNC(=O)C(C#N)c1nc2ccccc2nc1N1CCN(Cc2ccccc2)CC1 (stereo unspecified)	RanGTP-Impb inh inconclusive
Cc1cc(C(=O)COC(=O)c2nc3nccc(C)n3n2)c(C)n1CC1CCCO1 (stereo unspecified)	RanGTP-Impb inh 21.2 | YIC counter inactive
COC(=O)c1ccc(NC(=O)C(=O)N2CCN(C(=S)Nc3ccccc3OC)CC2)cc1	RanGTP-Impb inh 20 | YIC counter inactive
C/C(=C\C(=O)C(F)(F)F)Nc1ccc(C(F)(F)F)cc1	RanGTP-Impb inh 20 | YIC counter inactive
O=C(CSc1nnc(-c2ccc(F)cc2)o1)Nc1ccc(S(=O)(=O)N2CCCCCC2)cc1	none
Nc1ccccc1C(=O)NNc1c2ccccc2nc2ccccc12	RanGTP-Impb inh 32.7 | YIC counter inactive
Cc1ccc(S(=O)(=O)Nc2nc3ccccc3nc2NCc2ccco2)cc1	RanGTP-Impb inh 20.5 | YIC counter 12.9
COc1ccc(C2NC(C(=O)O)Cc3c2[nH]c2ccccc32)cc1CN1CCN(c2ccc(F)cc2)CC1 (stereo unspecified)	RanGTP-Impb inh 23.6 | YIC counter 8.57
CC(C)CCNC(=O)C(c1ccco1)N(Cc1ccccc1)C(=O)c1snc(C(N)=O)c1N (stereo unspecified)	RanGTP-Impb inh 30 | YIC counter inactive
CCOc1ccc2ncc(C(=O)c3ccc(OC)cc3)c(N3CCN(CC)CC3)c2c1	none
COc1ccccc1S(=O)Cc1ccc(C(=O)O)o1 (stereo unspecified)	RanGTP-Impb inh 20.4 (no result: Runt-CBFb FRET) | YIC counter inactive
CS(=O)(=O)Nc1ccc(C2=NN(S(=O)(=O)c3ccc(F)cc3)C(c3ccco3)C2)cc1 (stereo unspecified)	none
CCn1c(O)c(C=Nc2ccccc2)sc1=S	RanGTP-Impb inh 37, Runt-SMMHC FRET 68 | YIC counter 17
COc1ccc(-c2nnc(SCC(=O)NC3CCCc4ccccc43)n2N)cc1 (stereo unspecified)	none
Nc1c(C(=O)NCCN2CCOCC2)c2nc3ccccc3nc2n1-c1ccc2c(c1)OCO2	none
COc1cccc(=O)c2c(C)n(-c3cc(C)cc(C)c3)c(C)c12	none
COc1cc(-c2nc3cnccn3c2Nc2ccc(C(C)C)cc2)ccc1O	RanGTP-Impb inh 32 | YIC counter inactive
O=C(N/N=C/c1ccc(-c2ccccc2Cl)o1)c1ccccc1	RanGTP-Impb inh 21 | YIC counter inactive
Cc1c(CC(=O)NCC(=O)N[C@H](Cc2ccccc2)C(=O)O)c(=O)oc2cc(O)ccc12	RanGTP-Impb inh 16 (no result: Runt-CBFb FRET, Hck-Nef inh, Runt-SMMHC FRET) | YIC counter 46
O=C(CN1CCOCC1)NNc1c2ccccc2nc2ccccc12	RanGTP-Impb inh 19.1 | YIC counter inactive
COc1ccc(NC(=O)CN2C(=O)CC(C)S(=O)(=O)c3ccccc32)cc1 (stereo unspecified)	RanGTP-Impb inh 17.6 (no result: Runt-CBFb FRET, Hck-Nef inh, Runt-SMMHC FRET) | YIC counter inactive
O=C(Nc1ccnc(-c2ccncc2)n1)c1ccc(Cl)cc1	RanGTP-Impb inh 23.0 | YIC counter inactive
CN1CCCN(Cc2cccc3ccccc23)CC1	RanGTP-Impb inh 22 (no result: Runt-CBFb FRET, Hck-Nef inh, Runt-SMMHC FRET) | YIC counter inactive
Cc1ccc(C(C(=O)NCc2ccccc2)N(Cc2ccco2)C(=O)c2snc(C(N)=O)c2N)o1 (stereo unspecified)	none (no result: Runt-CBFb FRET, Hck-Nef inh, Runt-SMMHC FRET)
N#Cc1c(N)nc2c(c1-c1ccccc1)CCC2	RanGTP-Impb inh 29 | YIC counter 9.8
CC1CCN(C(=O)Cn2c(=O)oc3cc(S(=O)(=O)N4CCCCC4)ccc32)CC1	none (no result: Runt-CBFb FRET, Hck-Nef inh, Runt-SMMHC FRET)
COc1ccc(C2NCCc3c2[nH]c2ccccc32)cc1COc1ccc(F)cc1 (stereo unspecified)	RanGTP-Impb inh 22.2 | YIC counter inactive
Cc1ccc(CN2CCNC(=O)C2CC(=O)N(C)C2CCCCC2)cc1 (stereo unspecified)	none (no result: Runt-CBFb FRET, Hck-Nef inh, Runt-SMMHC FRET)
CCOC(=O)/C(C#N)=C/c1c(N2CCN(c3ccc(OC)cc3)CC2)nc2c(C)cccn2c1=O	RanGTP-Impb inh 20 (no result: Runt-CBFb FRET, Hck-Nef inh, Runt-SMMHC FRET) | YIC counter inactive
CCN(C(=O)c1ccc(Cl)cc1[N+](=O)[O-])c1ccccc1C	RanGTP-Impb inh 19.0 | YIC counter inactive
COc1ccc(-n2cnc3cc(NCc4cccs4)ccc32)cc1	RanGTP-Impb inh 18.7 | YIC counter inactive
Cn1c(=O)oc2cc(S(=O)(=O)NCCC(=O)N3CC=C(c4ccccc4)CC3)ccc21	RanGTP-Impb inh 17.6 | YIC counter inactive
S=C(NCCCN1CCOCC1)NC1CCCC1	none (no result: RanGTP-Impb inh)
